Results gathered from unrelated publications.
Lines come from different studies, so protocols differ.
Organism: Nakaseomyces glabratus
Observed: microbial growth
Strain: ATCC90030

SMILES | method | time | IC50
CCOC(=O)c1nc2ccccc2c(=O)n1Cc1cn(-c2cccc(C)c2)nn1 | broth dilution | 24 h | 395 µg/mL
C[C@@H]1[C@H](O)[C@@H](C)/C=C/C=C/C=C/C=C/C=C/C=C/C=C/[C@H](O[C@@H]2O[C@H](C)[C@@H](O)[C@H](N)[C@@H]2O)C[C@@H]2O[C@](O)(C[C@@H](O)C[C@@H](O)[C@H](O)CC[C@@H](O)C[C@@H](O)CC(=O)O[C@H]1C)C[C@H](O)[C@H]2C(=O)O | broth dilution |  | 0.39 µg/mL
O=C(O)c1ccc(-n2cc(Cn3c(C(=O)O)nc4ccccc4c3=O)nn2)cc1 | broth dilution | 24 h | 522 µg/mL
C#CCCCCCCCCCCCC(O)CC(O)CO (stereo not shown) | broth dilution |  | > 200 µg/mL
CCCCCOc1c(OC)cc(NC(C)CCCNC(=O)C(N)C(C)CC)c2nc(C(C)(C)C)ccc12 (stereo not shown) |  |  | 15.2 µg/mL
O=C(O)c1nc2ccccc2c(=O)n1Cc1cn(-c2ccccc2Cl)nn1 | broth dilution | 24 h | 266 µg/mL
COc1cc(NC(C)CCCN)c2nc(C(C)(C)C)ccc2c1Oc1ccc(Cl)c(Cl)c1 (stereo not shown) |  |  | 19.4 µg/mL
C[C@@H]1[C@H](O)[C@@H](C)/C=C/C=C/C=C/C=C/C=C/C=C/C=C/[C@H](O[C@@H]2O[C@H](C)[C@@H](O)[C@H](N)[C@@H]2O)C[C@@H]2O[C@](O)(C[C@@H](O)C[C@@H](O)[C@H](O)CC[C@@H](O)C[C@@H](O)CC(=O)O[C@H]1C)C[C@H](O)[C@H]2C(=O)O |  |  | 390 nM
CCCCCCCCCCCCCC(O)CC(O)CO (stereo not shown) | broth dilution |  | > 200 µg/mL
CCCCCOc1c(OC)cc(NC(C)CCCNC(=O)C(N)Cc2cc3ccccc3[nH]2)c2nc(C(C)(C)C)ccc12 (stereo not shown) |  |  | 9.72 µg/mL
